The values that follow come from paper PMC4682886 (ChemMedChem, 2015).

In general, EC50 refers to the concentration needed to bring the measured effect to its halfway point.

For one series, the system named is NIH 3T3 cells. In words: Cytotoxicity against NIH 3T3 cells. Type of series: cell-based. To be noted: concentrations up to 1.5 mM. An outline of the steps: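 Test compound applied to NIH 3T3 cells at concentrations up to 1.5 mM. Values are arithmetic means ± SD of three independent experiments.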
Series [1] deals with C. albicans susceptible strain HLY4123. In words: Dose-response curves of test compounds against C. albicans with fluconazole. It is filed as cell-based. To be noted: for EC50: strain HLY4123, in the presence of fluconazole (0.25 μg/mL), mean ± SD of three independent experiments.
The subject of series [2] is partially resistant clinical isolate of C. albicans CaCi-8. Particulars: cited from earlier work; for active concentration: against CaCi-8 with fluconazole, none active below this, ref [48]–[50].

Each structure is given as a SMILES string.

Regarding `Cc1c(Cl)ccc2c1NC(=O)[C@]21N[C@H](Cc2ccccc2)[C@@H]2C(=O)N(c3ccc(F)cc3)C(=O)[C@@H]21` (racemic) [Compound 1, (±)-(3R,3′R,3a′R,6a′S)-3′-benzyl-6-chloro-5′-(4-fluorophenyl)-7-methyl-2′,3′,3a′,6a′-tetrahydro-4′H-spiro[indoline-3,1′-pyrrolo[3,4-c]pyrrole]-2,4′,6′(5′H)-trione], the cytotoxicity result with NIH 3T3 cells was “only weak cytotoxicity”. Moreover, the EC50 in series [1] was 11 ± 4 nM.
Regarding `O=C(Cn1c2ccccc2c2nc3n(c(=O)c21)CCS3)N1CCCC1` [ML229], in series [2], the active concentration is at least 0.7 µM.
Consider `COC(=O)Cn1nc(-c2cccc(OC)c2)c2ccccc21` [ML212], for which, in series [2], the active concentration is at least 0.7 µM.
Regarding `Cc1c(Cl)ccc2c1NC(=O)[C@]21N[C@@H](Cc2ccccc2)[C@H]2C(=O)N(c3ccc(F)cc3)C(=O)[C@H]21` [CID 6584729, (1S,3R,3aR,6aS)-1-benzyl-6′-chloro-5-(4-fluorophenyl)-7′-methylspiro[1,2,3a,6a-tetrahydropyrrolo[3,4-c]pyrrole-3,3′-1H-indole]-2′,4,6-trione], the EC50 in series [2] (enhancing the effect of fluconazole against CaCi-8, ref [68]) was 120 nM.
Turning to `Cc1c(Cl)ccc2c1N(Cc1ccccc1)C(=O)[C@@]21[C@H]2C(=O)N(c3ccccc3)C(=O)[C@H]2[C@H]2CN(C(=O)OC(C)(C)C)CCN21` (racemic) [Compound 17, (±)-tert-butyl (3R,3a′R,3b′S,9a′S)-1-benzyl-6-chloro-7-methyl-1′,2,3′-trioxo-2′-phenyl-2′,3′,3a′,3b′,4′,6′,7′,9a′-octahydrospiro [indoline-3,9′-pyrrolo[3′,4′:3,4]pyrrolo[1,2-a]pyrazine]-5′(1′H)-carboxy late], the EC50 in series [1] is above 100000 nM.
Regarding `CO[C@H](C(=O)N1CCN2[C@H](C1)[C@@H]1C(=O)N(c3ccccc3)C(=O)[C@@H]1[C@@]21C(=O)Nc2c1ccc(Cl)c2C)c1ccccc1` (racemic) [Compound 28, (±)-(3R,3a′R,3b′S,9a′S)-6-chloro-5′-((S)-2-methoxy-2-phenylacetyl)-7-methyl-2′-phenyl-3a′,4′,5′,6′,7′,9a′-hexahydrospiro [indoline-3,9′-pyrrolo[3′,4′:3,4]pyrrolo[1,2-a]pyrazine]-1′,2,3′(2′H, 3b′H)-trione], the concentration for a half-maximal effect (EC50) in series [1] turned out to be 35 ± 7 nM.
Consider `O=C(c1ccc(Cl)cc1)N1CCN(c2ccnc3cc(Cl)ccc23)CC1` [ML189], for which the active concentration in series [2] was at least 0.7 µM.
For `Cc1c(Cl)ccc2c1NC(=O)[C@@]21[C@@H]2C(=O)N(c3ccccc3)C(=O)[C@@H]2[C@H]2C[C@@H](OC(=O)c3ccccc3)CN21` [Compound 25b, (−)-(3R,3a′R,7′R, 8a′R,8b′S)-6-chloro-7-methyl-1′,2,3′-trioxo-2′-phenyl-2′,3′,3a′,6′,7′,8′, 8a′,8b′-octahydro-1′H-spiro[indoline-3,4′-pyrrolo[3,4-a]pyrrolizin]-7′-yl benzoate], the “activity under the conditions of the assay” value in series [1] (strain HLY4123, in combination with fluconazole) is given as “almost no activity”.
